Here are results for 13 compounds from ChEMBL document CHEMBL1152975, “Design and synthesis of orally bioavailable serum and glucocorticoid-regulated kinase 1 (SGK1) inhibitors” (Bioorg Med Chem Lett, 2009).

The test system of data set [1] is Rattus norvegicus. The experiment in a line: Dose normalized AUC (0 to t) in po dosed rat by cassette dosing. The format is ADME, organism-based. The settings on record: in vivo. The gist of the method:
(§1)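 Rats were given a cassette of four compounds as one mixture, dosed iv and orally. Clearance, Vdss and terminal half-life come from the iv arm; oral AUC0–t and dose-normalized AUC0–t come from the oral arm.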

Data set [2] has as its target T1, Serine/threonine-protein kinase Sgk1 (Homo sapiens, UniProt O00141).
T1 sequence (O00141 whole entry): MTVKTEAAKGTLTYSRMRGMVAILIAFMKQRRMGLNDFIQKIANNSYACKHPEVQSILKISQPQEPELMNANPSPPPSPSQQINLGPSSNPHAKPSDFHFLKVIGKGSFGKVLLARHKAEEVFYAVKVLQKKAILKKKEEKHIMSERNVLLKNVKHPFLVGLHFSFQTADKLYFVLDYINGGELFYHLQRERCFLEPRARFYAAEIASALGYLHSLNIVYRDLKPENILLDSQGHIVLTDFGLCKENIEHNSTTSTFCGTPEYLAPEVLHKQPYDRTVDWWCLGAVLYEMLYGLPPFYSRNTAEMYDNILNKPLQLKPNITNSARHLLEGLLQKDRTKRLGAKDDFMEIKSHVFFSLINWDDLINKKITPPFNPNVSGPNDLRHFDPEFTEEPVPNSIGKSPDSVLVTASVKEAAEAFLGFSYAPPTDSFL
The experiment in a line: Inhibition of SGK1-mediated epithelial sodium channel activity in human M-1 cells assessed as short circuit current by whole cell electrophysiological transepithelial experiment. Type of data set: cell-based.

Data set [3] concerns the target T1, Serine/threonine-protein kinase Sgk1. The experiment in a line: Inhibition of SGK1 by fluorescence polarization assay. For orientation: Polarisation of emitted light reports the rotation of a fluorescent probe.
A short description of data set [4]: AUC (0 to t) in po dosed rat by cassette dosing. The format is ADME, organism-based. Particulars: plasma. The gist of the method: as §1
Data set [5] can be described thus: Terminal half life in iv dosed rat by cassette dosing. The format is ADME, organism-based. The settings on record: in vivo, read-out: beta t1/2. An outline of the steps: as §1
A short description of data set [6]: Volume of distribution at steady state in rat by cassette dosing. The settings on record: in vivo, read-out: Vdss. The format is ADME, organism-based. The gist of the method:
as §1

The nature of data set [7]: Plasma clearance in rat by cassette dosing. Type of data set: ADME, organism-based. The gist of the method:
as §1

Data set [8] in a line: Dissociation constant, pKa of the compound. The format is physicochemical.
The nature of data set [9]: AUC (0 to t) in po dosed rat by discrete study. The format is ADME, organism-based. The settings on record: plasma. An outline of the steps:
(§2)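 Each compound was dosed on its own (discrete study) to rats, iv and orally. Clearance, Vdss and terminal half-life come from the iv arm; oral AUC0–t and dose-normalized AUC0–t come from the oral arm.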

Data set [10] is described as follows: Volume of distribution at steady state in rat by discrete study. Type of data set: ADME, organism-based. Particulars: in vivo, read-out: Vdss. The gist of the method: as §2
Data set [11] in a line: Plasma clearance in rat by discrete study. The format is ADME, organism-based. An outline of the steps: as §2
A short description of data set [12]: Terminal half life in iv dosed rat by discrete study. Type of data set: ADME, organism-based. The settings on record: in vivo, read-out: beta t1/2. The gist of the method: as §2
Data set [13] has as its system Rattus norvegicus. Briefly: Dose normalized AUC (0 to t) in po dosed rat by discrete study. Type of data set: ADME, organism-based. The settings on record: in vivo. The gist of the method:
as §2

The compound `CC(C)(C(=O)O)c1ccc(-c2c[nH]c3ncc(-c4ccc5ccccc5c4)cc23)cc1` came in with an AUC with Rattus norvegicus [1] of 2100 ng·h/mL/mg/kg. Further, the figures for the IC50 in data set [2] and in data set [3] were 870 nM and 63 nM, respectively. Moreover, in data set [4], the AUC(0-t) (in general, exposure summed from dosing to a finite time, without extrapolation to infinity) came out at 4170 ng·h/mL. Further, the half-life in data set [5] stood at 4.4 h. Moreover, the Vd in data set [6] is 0.67 L/kg. Also, the clearance (commonly the rate of elimination divided by the concentration) in [7] amounted to 4.32 mL/min/kg.
Consider `CC(C)(C(=O)O)c1ccc(-c2c[nH]c3ncc(-c4ccccc4)cc23)cc1`, for which the IC50 (as a rule, the concentration that gives 50% inhibition) in [2] came to 1460 nM; in [3], 50 nM.
As for `COC(=O)c1ccc(-c2c[nH]c3ncc(-c4ccccc4)cc23)cc1`, it took 3160 nM to reach half-maximal inhibition in [3] (IC50).
Consider `CC(C)Cc1cc(-c2c[nH]c3ncc(-c4ccccc4)cc23)ccc1C(=O)O`, for which the AUC with Rattus norvegicus [1] amounted to 176 ng·h/mL/mg/kg. Also, the IC50 was found to be 580 nM in [2] and 5 nM in data set [3]. Besides, in data set [4], the AUC(0-t) came to 373 ng·h/mL. Moreover, the half-life in [5] amounted to 1.17 h. For the same compound, in [6], the Vd stood at 0.62 L/kg. Besides, in [7], the clearance amounted to 21.9 mL/min/kg.
In the case of `O=C(O)c1ccc(-c2c[nH]c3ncc(-c4ccccc4)cc23)cc1C1CCCC1` [GSK-650394], the AUC in the data set on Rattus norvegicus [1] turned out to be 134 ng·h/mL/mg/kg. Further, the AUC(0-t) in data set [4] is 313 ng·h/mL. The half-life in data set [5] was 1.58 h. Also, the Vd in data set [6] turned out to be 0.77 L/kg. In data set [7], this compound displayed a clearance of 25.7 mL/min/kg.
With `CCc1cc(-c2c[nH]c3ncc(-c4ccccc4)cc23)ccc1C(=O)O`, in the data set on Rattus norvegicus [1], the AUC was 600 ng·h/mL/mg/kg. In addition, the IC50 in data set [2] was found to be 710 nM; in data set [3], 20 nM. The compound further yielded an area under the curve AUC(0-t) in data set [4] of 1500 ng·h/mL. Further, the half-life in data set [5] came out at 1.62 h. In [6], the Vd stood at 0.43 L/kg. Besides, the clearance in data set [7] was determined as 9.4 mL/min/kg.
In turn, `CC(=O)c1ccc(-c2c[nH]c3ncc(-c4ccccc4)cc23)cc1` came in with an IC50 in data set [3] of 5000 nM.
For the compound `c1ccc(-c2cnc3[nH]cc(-c4ccc(-c5nnn[nH]5)cc4)c3c2)cc1`, the half-inhibitory concentration (IC50) in data set [3] came to 160 nM. Also, in data set [8], the pKa (commonly the negative logarithm of the acid dissociation constant) worked out at 4.9.
Regarding `CC(C(=O)O)c1ccc(-c2c[nH]c3ncc(-c4ccc5ccccc5c4)cc23)cc1` (centres undefined), in data set [3], the IC50 was 125 nM.
Take `CC(C)(C(=O)O)c1ccc(-c2c[nH]c3ncc(-c4cccc(C#N)c4)cc23)cc1`: the AUC with Rattus norvegicus [1] is 905 ng·h/mL/mg/kg. Also, the results for the IC50 in data set [2] and in data set [3] were 2000 nM and 40 nM, respectively. In data set [4], the area under the curve AUC(0-t) amounted to 1910 ng·h/mL. In addition, the half-life in data set [5] stood at 8.13 h. Further, in [6], the Vd worked out at 2.5 L/kg. The clearance in [7] was 6.56 mL/min/kg.
`O=C(O)Cc1ccc(-c2c[nH]c3ncc(-c4ccc5ccccc5c4)cc23)cc1`: in data set [2], the half-inhibitory concentration (IC50) worked out at 880 nM. The compound further yielded an AUC(0-t) in data set [9] of 467 ng·h/mL. For the same compound, the Vd in data set [10] is 1.3 L/kg. Also, in data set [11], the clearance is 21.3 mL/min/kg. The half-life in data set [12] came to 4.22 h. The AUC with Rattus norvegicus [13] amounted to 225 ng·h/mL/mg/kg.
Take `NCc1ccc(-c2c[nH]c3ncc(-c4ccccc4)cc23)cc1`: it took 400 nM to reach half-maximal inhibition in data set [3] (IC50).
`O=C(O)c1ccc(-c2c[nH]c3ncc(-c4ccccc4)cc23)cc1`: the IC50 in [2] came out at 1300 nM. Besides, the AUC(0-t) in data set [9] is 392 ng·h/mL. For the same compound, in data set [10], the Vd worked out at 8.8 L/kg. The compound also showed a clearance in data set [11] of 64.4 mL/min/kg. In data set [12], the half-life was 9.4 h. Further, in data set [8], the pKa came to 4.2. Further, the AUC in the data set with Rattus norvegicus [13] was determined as 154 ng·h/mL/mg/kg.
